{
  "source": "ChEMBL document CHEMBL2169872",
  "about": "“(S)-N-(2,5-Dimethylphenyl)-1-(quinoline-8-ylsulfonyl)pyrrolidine-2-carboxamide as a small molecule inhibitor probe for the study of respiratory syncytial virus infection” (J Med Chem, 2012)",
  "key": {"[1]": {"test_system": "Respiratory syncytial virus", "assay": "Antiviral activity against Respiratory syncytial virus Long infected in human Hep2 cells assessed as reduction in virus-induced cytopathogenicity by Cell Titer-Glo assay", "assay_type": "functional, organism-based", "settings": "HEp-2"}, "HEp-2 [2]": {"test_system": "HEp-2", "assay": "Cytotoxicity against human Hep2 cells by Cell Titer-Glo assay", "assay_type": "cell-based"}, "[3]": {"assay": "Selectivity index, ratio of CC50 for human Hep2 cells to EC50 for Respiratory syncytial virus Long infected in human Hep2 cells"}, "[4]": {"test_system": "Respiratory syncytial virus", "assay": "Antiviral activity against Respiratory syncytial virus Long infected in human Hep2 cells assessed as log reduction in virus titer at 25 uM by virus plaque reduction assay", "assay_type": "functional, HEp-2"}, "[5]": {"assay": "Aqueous solubility in PBS buffer", "assay_type": "physicochemical"}, "[6]": {"assay": "Chemical stability in 50% PBS/50% acetonitrile solution assessed as unchanged parent compound remaining after 48 hrs", "assay_type": "physicochemical", "settings": "read-out: Stability"}, "[7]": {"test_system": "Respiratory syncytial virus", "assay": "Antiviral activity against Respiratory syncytial virus Long infected in human Hep2 cells assessed as post infection time duration of protection against virus-induced cytopathogenicity by Cell Titer-Glo assay", "assay_type": "functional, HEp-2", "in_short": "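HEp-2 cells seeded at 10 000 cells/well, held 24 h at 37 °C, 5% CO2, then infected with hRSV Long at MOI 3.0 at time 0. Compound added at 25 μM final, in triplicate, at −1, 0, 1, 2, 3, 5, 7, 21 or 24 h pi. Incubated 6 days at 37 °C, 5% CO2. Read by Cell Titer-Glo luminescence after 30 min room-temperature equilibration and 10 min reagent incubation. Uninfected and infected untreated wells served as controls.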"}, "[8]": {"test_system": "Respiratory syncytial virus", "assay": "Antiviral activity against Respiratory syncytial virus Long infected in human Hep2 cells assessed as protection against virus-induced cytopathogenicity by measuring cell viability at 24 hrs post infection by Cell Titer-Glo assay", "assay_type": "functional, HEp-2", "in_short": "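HEp-2 cells seeded at 10 000/well and held 24 h at 37 °C, 5% CO₂, then infected at time 0 with hRSV Long at MOI 3.0. Compound added at 25 μM final, in triplicate, at −1 to 24 h post-infection. After 6 days at 37 °C, plates were brought to room temperature and Cell Titer-Glo luminescence read after 10 min. Cell-only and virus-only controls were included.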"}, "HEp-2 [9]": {"test_system": "HEp-2", "assay": "Cytotoxicity against uninfected human Hep2 cells assessed as cell viability at 25 uM measured after 144 hrs by Cell Titer-Glo assay", "assay_type": "cell-based", "settings": "hep-2, 144 h", "in_short": "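Uninfected HEp-2 cells were given compound at 25 μM at time point 0. Viability was read by Cell Titer-Glo after 144 h.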"}},
  "data": [
    {"molecule": "Cc1ccc(NC(=O)CN(C)S(=O)(=O)c2cccc3cccnc23)c(C)c1", "values": [
      {"measurement": "EC50", "setting": "[1]", "result": "> 50", "unit": "µM"},
      {"measurement": "CC50", "setting": "HEp-2 [2]", "result": "> 50", "unit": "µM"}
    ]},
    {"molecule": "Cc1ccc(NC(=O)[C@H]2CCCN2S(=O)(=O)c2cccc3cccnc23)c(C)c1", "values": [
      {"measurement": "EC50", "setting": "[1]", "result": "> 50", "unit": "µM"},
      {"measurement": "CC50", "setting": "HEp-2 [2]", "result": 38.1, "unit": "µM"},
      {"measurement": "selectivity ratio", "setting": "[3]", "result": 0.8}
    ]},
    {"molecule": "Cc1ccc(NC(=O)[C@@H]2CCCN2S(=O)(=O)c2cccc3cccnc23)c(C)c1", "values": [
      {"measurement": "EC50", "setting": "[1]", "result": 2.7, "unit": "µM"},
      {"measurement": "CC50", "setting": "HEp-2 [2]", "result": 31.8, "unit": "µM"},
      {"measurement": "selectivity ratio", "setting": "[3]", "result": 11.8},
      {"measurement": "FC", "setting": "[4]", "result": 1}
    ]},
    {"molecule": "Cc1ccc(NC(=O)CNS(=O)(=O)c2cccc3cccnc23)c(C)c1", "values": [
      {"measurement": "EC50", "setting": "[1]", "result": "> 50", "unit": "µM"},
      {"measurement": "CC50", "setting": "HEp-2 [2]", "result": "> 50", "unit": "µM"}
    ]},
    {"molecule": "Cc1ccc(NC(=O)C(C)NS(=O)(=O)c2cccc3cccnc23)c(C)c1", "note": "(configuration not stated)", "values": [
      {"measurement": "EC50", "setting": "[1]", "result": "> 50", "unit": "µM"},
      {"measurement": "CC50", "setting": "HEp-2 [2]", "result": "> 50", "unit": "µM"}
    ]},
    {"molecule": "Cc1ccccc1NC(=O)[C@@H]1CCCN1S(=O)(=O)c1cccc2cccnc12", "values": [
      {"measurement": "EC50", "setting": "[1]", "result": 23.8, "unit": "µM"},
      {"measurement": "CC50", "setting": "HEp-2 [2]", "result": "> 50", "unit": "µM"}
    ]},
    {"molecule": "Cc1cccc(NC(=O)[C@@H]2CCCN2S(=O)(=O)c2cccc3cccnc23)c1", "values": [
      {"measurement": "EC50", "setting": "[1]", "result": "> 50", "unit": "µM"},
      {"measurement": "CC50", "setting": "HEp-2 [2]", "result": 25.5, "unit": "µM"}
    ]},
    {"molecule": "Cc1ccc(NC(=O)[C@@H]2CCCN2S(=O)(=O)c2cccc3cccnc23)cc1", "values": [
      {"measurement": "EC50", "setting": "[1]", "result": "> 50", "unit": "µM"},
      {"measurement": "CC50", "setting": "HEp-2 [2]", "result": 31.7, "unit": "µM"}
    ]},
    {"molecule": "O=C(Nc1ccccc1)[C@@H]1CCCN1S(=O)(=O)c1cccc2cccnc12", "values": [
      {"measurement": "EC50", "setting": "[1]", "result": "> 50", "unit": "µM"},
      {"measurement": "CC50", "setting": "HEp-2 [2]", "result": 35.6, "unit": "µM"}
    ]},
    {"molecule": "CCc1ccccc1NC(=O)[C@@H]1CCCN1S(=O)(=O)c1cccc2cccnc12", "values": [
      {"measurement": "EC50", "setting": "[1]", "result": 21.2, "unit": "µM"},
      {"measurement": "CC50", "setting": "HEp-2 [2]", "result": "> 50", "unit": "µM"}
    ]},
    {"molecule": "CC(C)c1ccccc1NC(=O)[C@@H]1CCCN1S(=O)(=O)c1cccc2cccnc12", "values": [
      {"measurement": "EC50", "setting": "[1]", "result": 17.6, "unit": "µM"},
      {"measurement": "CC50", "setting": "HEp-2 [2]", "result": 29.9, "unit": "µM"}
    ]},
    {"molecule": "Cc1ccnc(C)c1NC(=O)[C@@H]1CCCN1S(=O)(=O)c1cccc2cccnc12", "values": [
      {"measurement": "EC50", "setting": "[1]", "result": "> 50", "unit": "µM"},
      {"measurement": "CC50", "setting": "HEp-2 [2]", "result": "> 50", "unit": "µM"}
    ]},
    {"molecule": "Cc1cc(C)cc(NC(=O)[C@@H]2CCCN2S(=O)(=O)c2cccc3cccnc23)c1", "values": [
      {"measurement": "EC50", "setting": "[1]", "result": "> 50", "unit": "µM"},
      {"measurement": "CC50", "setting": "HEp-2 [2]", "result": 31.3, "unit": "µM"}
    ]},
    {"molecule": "O=C(Nc1ccc(Cl)cc1Cl)[C@@H]1CCCN1S(=O)(=O)c1cccc2cccnc12", "values": [
      {"measurement": "EC50", "setting": "[1]", "result": "> 50", "unit": "µM"},
      {"measurement": "CC50", "setting": "HEp-2 [2]", "result": "> 50", "unit": "µM"}
    ]},
    {"molecule": "Cc1ccc(C)c(NC(=O)[C@@H]2CCCN2S(=O)(=O)c2cccc3cccnc23)c1", "values": [
      {"measurement": "EC50", "setting": "[1]", "result": 2.3, "unit": "µM"},
      {"measurement": "CC50", "setting": "HEp-2 [2]", "result": 30.9, "unit": "µM"},
      {"measurement": "FC", "setting": "[4]", "result": 2},
      {"measurement": "solubility", "setting": "[5]", "result": 92.7, "unit": "µg/mL"},
      {"measurement": "remaining at 48 h", "setting": "[6]", "result": 95.4, "unit": "%"},
      {"measurement": "Time", "setting": "[7]", "result": 1, "unit": "h"},
      {"measurement": "Activity", "setting": "[8]", "result": 26, "unit": "%"}
    ]},
    {"molecule": "Cc1cccc(C)c1NC(=O)[C@@H]1CCCN1S(=O)(=O)c1cccc2cccnc12", "values": [
      {"measurement": "EC50", "setting": "[1]", "result": "> 50", "unit": "µM"},
      {"measurement": "CC50", "setting": "HEp-2 [2]", "result": "> 50", "unit": "µM"}
    ]},
    {"molecule": "Cc1ccc(Cl)cc1NC(=O)[C@@H]1CCCN1S(=O)(=O)c1cccc2cccnc12", "values": [
      {"measurement": "EC50", "setting": "[1]", "result": 2.2, "unit": "µM"},
      {"measurement": "CC50", "setting": "HEp-2 [2]", "result": 10, "unit": "µM"}
    ]},
    {"molecule": "Cc1ccc(C(F)(F)F)cc1NC(=O)[C@@H]1CCCN1S(=O)(=O)c1cccc2cccnc12", "values": [
      {"measurement": "EC50", "setting": "[1]", "result": "> 50", "unit": "µM"},
      {"measurement": "CC50", "setting": "HEp-2 [2]", "result": 4.8, "unit": "µM"}
    ]},
    {"molecule": "COc1ccc(C)c(NC(=O)[C@@H]2CCCN2S(=O)(=O)c2cccc3cccnc23)c1", "values": [
      {"measurement": "EC50", "setting": "[1]", "result": 4.2, "unit": "µM"},
      {"measurement": "CC50", "setting": "HEp-2 [2]", "result": 44.2, "unit": "µM"},
      {"measurement": "FC", "setting": "[4]", "result": 1},
      {"measurement": "Activity", "setting": "HEp-2 [9]", "result": 88, "unit": "%"}
    ]},
    {"molecule": "Cc1ccc(C(C)C)cc1NC(=O)[C@@H]1CCCN1S(=O)(=O)c1cccc2cccnc12", "values": [
      {"measurement": "EC50", "setting": "[1]", "result": "> 50", "unit": "µM"},
      {"measurement": "CC50", "setting": "HEp-2 [2]", "result": 9.7, "unit": "µM"}
    ]},
    {"molecule": "Cc1ccc(C(C)(C)C)cc1NC(=O)[C@@H]1CCCN1S(=O)(=O)c1cccc2cccnc12", "values": [
      {"measurement": "EC50", "setting": "[1]", "result": "> 50", "unit": "µM"},
      {"measurement": "CC50", "setting": "HEp-2 [2]", "result": 6.5, "unit": "µM"}
    ]},
    {"molecule": "Cc1ccc(Cl)c(NC(=O)[C@@H]2CCCN2S(=O)(=O)c2cccc3cccnc23)c1", "values": [
      {"measurement": "EC50", "setting": "[1]", "result": "> 50", "unit": "µM"},
      {"measurement": "CC50", "setting": "HEp-2 [2]", "result": "> 50", "unit": "µM"}
    ]},
    {"molecule": "COc1ccc(C)cc1NC(=O)[C@@H]1CCCN1S(=O)(=O)c1cccc2cccnc12", "values": [
      {"measurement": "EC50", "setting": "[1]", "result": "> 50", "unit": "µM"},
      {"measurement": "CC50", "setting": "HEp-2 [2]", "result": "> 50", "unit": "µM"}
    ]},
    {"molecule": "Cc1cc(NC(=O)[C@@H]2CCCN2S(=O)(=O)c2cccc3cccnc23)n(C(C)(C)C)n1", "values": [
      {"measurement": "EC50", "setting": "[1]", "result": "> 50", "unit": "µM"},
      {"measurement": "CC50", "setting": "HEp-2 [2]", "result": "> 50", "unit": "µM"}
    ]},
    {"molecule": "Cc1ccc(NC(=O)C2CCCN2S(=O)(=O)c2cccc3cccnc23)c(C)c1", "note": "(racemic)", "values": [
      {"measurement": "EC50", "setting": "[1]", "result": 5, "unit": "µM"},
      {"measurement": "CC50", "setting": "HEp-2 [2]", "result": 31.5, "unit": "µM"},
      {"measurement": "selectivity ratio", "setting": "[3]", "result": 6.3},
      {"measurement": "FC", "setting": "[4]", "result": 2.1}
    ]},
    {"molecule": "NC(=O)c1ncn([C@@H]2O[C@H](CO)[C@@H](O)[C@H]2O)n1", "note": "[RIBAVIRIN]", "values": [
      {"measurement": "EC50", "setting": "[1]", "result": 28.4, "unit": "µM"},
      {"measurement": "CC50", "setting": "HEp-2 [2]", "result": 114, "unit": "µM"},
      {"measurement": "FC", "setting": "[4]", "result": 2.5},
      {"measurement": "Activity", "setting": "HEp-2 [9]", "result": 90, "unit": "%"},
      {"measurement": "Time", "setting": "[7]", "result": 7, "unit": "h"}
    ]}
  ]
}
